Tested on: MS2 coat protein
Assay: apparent Kd, MS2 coat protein; higher = weaker binding; RNA-MaP array
How it was run: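 Apparent Kd was taken as the median of binding curves fitted cluster by cluster. The designed RNAs were made by transcription of sequenced DNA templates on an Illumina sequencing chip and exposed to fluorescently labeled MS2 coat protein (1.5 nM to 3 μM) at room temperature, with or without input ligand, for 0.8–1.5 h at the lowest and 10–20 min at the highest concentrations. Any design measured on fewer than 10 clusters was left out.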

[1] = designed as: OFF switch for flavin mononucleotide, no ligand
[2] = ligand present: flavin mononucleotide, designed as: OFF switch for flavin mononucleotide
[3] = designed as: ON switch for flavin mononucleotide, no ligand
[4] = ligand present: flavin mononucleotide, designed as: ON switch for flavin mononucleotide
[5] = designed as: ON switch for tryptophan, no ligand
[6] = ligand present: tryptophan, designed as: ON switch for tryptophan
[7] = designed as: ON switch for theophylline, no ligand
[8] = ligand present: theophylline, designed as: ON switch for theophylline
[9] = designed as: OFF switch for tryptophan, no ligand
[10] = ligand present: tryptophan, designed as: OFF switch for tryptophan

| Sequence | apparent Kd [1] [nM] | apparent Kd [2] [nM] | other results |
| --- | --- | --- | --- |
| GGGAUACAUGAGGAUCACCCAUGUCAGGAUAUCUUUUACCGGCACGACAAUCAUAUGAAGAGAAGGGACUAUAU | 35 | 31.9 | – |
| CACAGGUCAGUAGGAUAUGCUACAUGAGGAUCACCCAUGUGGUGGUAUAUGCGUCUAGGCGCAAAGCAGAAGGACUUCCAGGUG | 42 | 146 | – |
| CUCCCACAUGAGGAUCACCCAUGUAUGAAAAUACAAGGAUAUGGCGUCCUGAUUAGCGGCCCAGAAGGUGUGCUUU | – | – | apparent Kd [3]: 114 nM; apparent Kd [4]: 70.2 nM |
| AUACAGCUAGGAUAUCCGAUAGUAUACAUGAGGAUCACCCAUGUCCUGACGGCCGACCAUGGAGAAGGAGCAGAUA | 42.2 | 31.9 | – |
| CCUGACAUGAGGAUCACCCAUGUGUGAGCACGAGGACCGGUACGGCCGCCACUCGCGUUGCCGGCCGGACUAUCUGGCGAAGUCA | – | – | apparent Kd [5]: 32.9 nM; apparent Kd [6]: 35.1 nM |
| AAACCCAAAGUUAGGAUAUGCAUUGCCGGCCCUGUGCAGAAGGAACAUGAGGAUCACCCAUGUACUGGUGUUCG | 42.7 | 103 | – |
| UUCGGCCUUUAGAAGGAUUGUAUACAUGAGGAUCACCCAUGUUGGUGAUACAGAUAUAUUCGGCAAUAGGAUAUAAGCAGGUGA | 826 | 598 | – |
| AUAAAUUUUACACGUUGCUACAUGAGGAUCACCCAUGUGUGGAGAAGGGAUCUGCCUACAAGGAAUCAGGAUAUCCAACUGUUC | – | – | apparent Kd [3]: 32.9 nM; apparent Kd [4]: 51.6 nM |
| CGACGCUUAGGAUAUUGGUACACCUACAUGAGGAUCACCCAUGUGACUCCUUUACAAGGGCAAGAAGGAAGUUGGU | 110 | 221 | – |
| AUAUGAGGAGUGAGGAUAUGAAUCUAACAGAAUAAUCAGAAGGCACAUGAGGAUCACCCAUGUAAAUAUAUGGU | 10.6 | 11.5 | – |
| GUUUCACAUGAGGAUCACCCAUGUCAAUGCACUGUAGGAUAUGGUUGGUUUCCGCAGCGGCCAGAAGGACAAAUAU | – | – | apparent Kd [3]: 51.2 nM; apparent Kd [4]: 33.5 nM |
| GUCUCAGACCGAGAUACCAGCUGGGUUUCCCACAUGAGGAUCACCCAUGUAUUCAGAUUAAGCCCUUGGCAGCUCAUCUAGGUCC | – | – | apparent Kd [7]: 15.8 nM; apparent Kd [8]: 20.9 nM |
| AUCGUGCCAAGAGGAUAUCACCAUUCAAUACCCACAUGAGGAUCACCCAUGUAUGCAGUGUUCCGUGAGAAGGCUUGCAUACCA | – | – | apparent Kd [3]: 113 nM; apparent Kd [4]: 19.4 nM |
| CGGACCUGAGAGAAGGGCAGCCGACAUGAGGAUCACCCAUGUAAUCGAGGACCAUCCUCAUUUUUGCAGGAUAUCUAUUGUUAU | 35.4 | 37.3 | – |
| AUAAUAGUAGGAUAUACAUGAGGAUCACCCAUGUGACCGCUCAAAGAUAGCGAUGCUCGUAGAAGGACUGUGGA | 21.3 | 21.8 | – |
| AGCGUGGAUAAAGGAUAUGUACCGGUAACUACAUGAGGAUCACCCAUGUCUUCAGGCCAAAACCGACAGAAGGUUACUUAUCGC | 21.7 | 20.7 | – |
| UGUGCCUAGUAGAAGGCGCCGACUCGCUCACGGCGAGGAUAUACUACUCAGGGCACAUGAGGAUCACCCAUGUGUGAUUCGUAA | 103 | 23.1 | – |
| UGAUGAUGACAGGAUAUUAGCGUAAUGAAACUUUAAGAAGGGUCGACAUGAGGAUCACCCAUGUAUGAUCUCGA | 5.5 | 5.38 | – |
| AGAAGACAUGAGGAUCACCCAUGUGAGGAUAUUACACUAGAAAACAGCCGCGUCUCGGUAAGAAGGCACUAUGG | 33.9 | 36.6 | – |
| GCUGAUCAACCCUAGGAUAUCACCCAUACCACAUGAGGAUCACCCAUGUCGGGUUGCUAUGUGGCUGAGAAGGAGGUGCACUAUAC | – | – | apparent Kd [3]: 23 nM; apparent Kd [4]: 8.76 nM |
| CCAUGGUUGACGGCCGCCACUCAUUAGUCUUUGAGGUUGGCACAUGAGGAUCACCCAUGUCUGCAGAGGACCGGGUCUCGCCACA | – | – | apparent Kd [5]: 44.3 nM; apparent Kd [6]: 44.2 nM |
| GAAAAGGACAAAGGAUAUGGGUAGGCAAUCAAUCCAGAAGGUAGACCAGGCAACCUAAACAAACAUGAGGAUCACCCAUGUUAG | – | – | apparent Kd [3]: 16.6 nM; apparent Kd [4]: 14.3 nM |
| AACUCCACCGCAGGAUAUCCGGUCUCUCUGUAGACGACAUGAGGAUCACCCAUGUAUCCGGGAAUGGAGAAGGGCGGUGCUCCU | 16.4 | 13 | – |
| AAGAGUGUGAGAGGAUAUGCUUACCCAUAUCACAUGAGGAUCACCCAUGUCGGCGAUUGUAUUAUGCAGAAGGCUCAAGGACUC | – | – | apparent Kd [3]: 18.3 nM; apparent Kd [4]: 9.8 nM |

| Sequence | apparent Kd [1] [nM] | apparent Kd [2] [nM] | other results |
| --- | --- | --- | --- |
| GAGUCGCGAGGAUAUGGAAUGGACUACAUGAGGAUCACCCAUGUCCUUUCCCUUGUUUGUCCAGAAGGCGCCAUCC | 27 | 24.4 | – |
| AGCGACAUGAGGAUCACCCAUGUGUUAGCUAAGCCUCUCAGCAGAAGGGAUGGUGUCCCAGAUGAUCAGGAUAUGCUGUUUUUG | 32.2 | 23.9 | – |
| GUACAGGAAGGAUAUACCAGGUAAGUUAAGUUUUCACAUUGACAUGAGGAUCACCCAUGUAGAAGGUCCCUAUA | 36.7 | 31.7 | – |
| CCCAAUUUCCGAGAUAUGGGUCCAACUAAACGAGGACCGGUACGGCCGCCACUCGACUACAAACAUGAGGAUCACCCAUGUAAAG | – | – | apparent Kd [9]: 17 nM; apparent Kd [10]: 17.4 nM |
| ACCUGGUGUAAGAAGGAGCAGAUAUAACGGUCGCUAGGAUAUUACCCUUCAAAAUGGGAUCUCACAUGAGGAUCACCCAUGUUA | 143 | 218 | – |
| GCCAUAAAAGAGAAGGGCGGCCACCUACGAACCGCAGGAUAUCUUUGCUUUCCUCGGACAUGAGGAUCACCCAUGUGGCCAAUA | 97.3 | 160 | – |
| AUGUGUAUUGAAGGAUAUGAAGCCGGCAUAAAAUCAGAAGGUCAACUAAUUACACAUGAGGAUCACCCAUGUGAUGACAUGCUU | 17.2 | 24.8 | – |
| GCGAACGGACCGUUGCCUUCCUGUGUGCGGCGAGGACCGGUACGGCCGCCACUCGACUGCGUACAUGAGGAUCACCCAUGUUAGA | – | – | apparent Kd [9]: 26.5 nM; apparent Kd [10]: 66.3 nM |
| CUGUUCGUAGGAUAUACUGAAACACGGGACAUUCUGAUUAGACAUGAGGAUCACCCAUGUAGAAGGACGCACGU | 17.4 | 16.9 | – |
| GUACUGUACAAGAAGGUUGAUUUGCAUCAAGAUCCGAUUUACAUGAGGAUCACCCAUGUUUUAUCAAAGGAUAUUGGUACAACG | 11 | 66.8 | – |
| GGACAACAUGAGGAUCACCCAUGUCCUGAUACCAGUCAGCGCAGUGACCCUUGGCAGCAGACGGAUACGAAAUAACUGAGAGAUA | – | – | apparent Kd [7]: 40.6 nM; apparent Kd [8]: 42.1 nM |
| CCAGUUACCAGAGGAUAUGAUUCCAGAGUUAAGGGUAUUCACAUGAGGAUCACCCAUGUGCUCCUUCAGAAGGCUGAUAACCCG | 39.8 | 49.4 | – |
| UUGUGUACUCGAGGAUAUAAUGGACUACAUGAGGAUCACCCAUGUAUACGCCCACAGAGCGUCUUUUAGAAGGCGACGCAUCAU | – | – | apparent Kd [3]: 8.4 nM; apparent Kd [4]: 7.85 nM |
| CGAUGACAUGAGGAUCACCCAUGUUGCGGUAUUCAAGGAUAUCCUGAGUUUUCAAGCAUUGGAGAAGGUGAUUUCG | – | – | apparent Kd [3]: 30.1 nM; apparent Kd [4]: 26.1 nM |
| GAUCAUUUAGUGAGGAUAUGUCUCCUGCAAAGUCGACAGAAGGCACAUGAGGAUCACCCAUGUUCGCUUCGGAU | 5 | 5.75 | – |
| AGUACCGUACGGAAAACAUGAGGAUCACCCAUGUCUAAUUAGAAGGAUAUGCUCUGUAAAUCGACGCAGAAGGUCAGCUAGAAU | – | – | apparent Kd [3]: 22.5 nM; apparent Kd [4]: 19 nM |
| CCAAAAUCGAAGAAGGCUAUGCGUACCAAUCUUAGAGGAUAUUCGACCUUAGCUAACAUGAGGAUCACCCAUGUGGGAAACACG | 28 | 19.5 | – |
| UUUAUGUCAGGAUAUCCAACACUAUGGGAAAGUAAAUAUAGGGAGAAGGGACAUGAGGAUCACCCAUGUCAACA | 8.12 | 8.59 | – |
| UACCAUAGACCAGUUAGCGACACAUGAGGAUCACCCAUGUAGAGAAGGUGCUCUAUCUUAAGACGCAAGGAUAUCUGCAUUAUA | 20.3 | 21.9 | – |
| CGUACAAUUAAGAAGGGACAUUGCUAUAGACUGUCAGGAUAUUAUGUACAUGAGGAUCACCCAUGUAGUAGUCAAGGGUCGGAA | 16.7 | 61.7 | – |
| AAAAGUACAGGAUAUACAUGAGGAUCACCCAUGUCAGAAUAUAAUGAUAAGAAACUGAGUAGAAGGGUAACGAG | 28.6 | 20.3 | – |
| ACAGGACUAGUAGGAUAUGCGCCGGUAGUACCCGCAGAAGGACUUUCACGGGUUAUUGUCACAUGAGGAUCACCCAUGUGAGGG | 13.2 | 13 | – |
| UUAGACCUGCGAGGAUAUUCCAGACUAACUGAGGAAGAAGGCGCUAGAACAUGAGGAUCACCCAUGUAACAGGGAACACUUCGU | 9.82 | 26.3 | – |

From the EternaBench riboswitch data
